17 compounds from ChEMBL document CHEMBL1152519, “Synthesis, structural activity-relationships, and biological evaluation of novel amide-based allosteric binding site antagonists in NR1A/NR2B N-methyl-D-aspartate receptors” (Bioorg Med Chem, 2009) can be followed below.

The target in series [1] is Ionotropic glutamate receptor NMDA 1/2D (Rattus norvegicus) (UniProt P35439+Q62645). The experiment in a line: Antagonist activity at rat recombinant NR1/NR2D receptor expressed in Xenopus laevis oocytes assessed as inhibition of glutamate/glycine-induced current at 3 uM by two electrode voltage clamp method relative to control. In kind it is functional, cell-based. The conditions noted are these: Oocyte. Summed up:
(§1)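 Xenopus oocytes injected with NR1-1a (3–5 ng) plus NR2A, 2B, 2C or 2D cRNA (7–10 ng), kept at 15 °C. Voltage clamp at −40 mV. Responses to 50 μM glutamate + 30 μM glycine with 3 μM compound, as % of response without compound. NR2A oocytes pre-loaded with 50 μM BAPTA-AM. Mean ± SEM, 4–10 oocytes; paired t-test.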
For orientation: Two-electrode voltage clamp is typically applied to oocytes expressing channels or transporters.

Series [2] concerns the target Glutamate NMDA receptor; Grin1/Grin2c (Rattus norvegicus) (UniProt P35439+Q00961). The experiment in a line: Antagonist activity at rat recombinant NR1/NR2C receptor expressed in Xenopus laevis oocytes assessed as inhibition of glutamate/glycine-induced current at 3 uM by two electrode voltage clamp method relative to control. In kind it is functional, cell-based. The conditions noted are these: Oocyte. In short, it runs like this: as §1

For series [3], the target named is Glutamate receptor ionotropic, kainate 2 (Rattus norvegicus) (UniProt P42260). The experiment in a line: Antagonist activity at rat recombinant GluR6 expressed in Xenopus laevis oocytes assessed as inhibition of concanavalin A/glutamate-induced current at 3 uM by two electrode voltage clamp method relative to control. In kind it is functional, cell-based. The conditions noted are these: Oocyte. In short, it runs like this:
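Oocytes expressing homomeric GluR6 (5–10 ng cRNA) pretreated 5 min with 10 μM concanavalin-A. Currents evoked by 100 μM glutamate at −40 mV, with or without 3 μM compound, and given as percent of control. Mean ± SEM of 4–10 oocytes; paired t-test.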

Series [4] deals with Glutamate NMDA receptor; Grin1/Grin2b (Rattus norvegicus) (UniProt P35439+Q00960). The experiment in a line: Antagonist activity at rat recombinant NR1/NR2B receptor expressed in Xenopus laevis oocytes assessed as inhibition of glutamate/glycine-induced current at 3 uM by two electrode voltage clamp method relative to control. In kind it is functional, cell-based. The conditions noted are these: Oocyte. Summed up: as §1

Series [5] has as its target Glutamate NMDA receptor; GRIN1/GRIN2B (Homo sapiens, UniProt Q05586+Q13224). The experiment in a line: Antagonist activity at human recombinant NR1/NR2B receptor expressed in frog oocytes assessed as inhibition of glutamate/glycine-induced current by two electrode voltage clamp method. In kind it is functional, cell-based, Oocyte. Summed up:
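Human NR1/NR2B cRNA injected into Xenopus oocytes. Two-electrode voltage clamp at −40 mV, 23 °C, 2–7 d after injection. Glutamate/glycine (50–100 μM/30 μM) applied, then with 5–8 compound concentrations. Bath contains 10 μM EDTA; leak-corrected.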

In series [6] the target is Glutamate NMDA receptor; Grin1/Grin2a (Rattus norvegicus) (UniProt P35439+Q00959). The experiment in a line: Antagonist activity at rat recombinant NR1/NR2A receptor expressed in Xenopus laevis oocytes assessed as inhibition of glutamate/glycine-induced current at 3 uM by two electrode voltage clamp method relative to control. In kind it is functional, cell-based. The conditions noted are these: Oocyte. In short, it runs like this: as §1

For series [7], the target named is Glutamate receptor 1 (Rattus norvegicus) (UniProt P19490). The experiment in a line: Antagonist activity at rat recombinant GluR1 expressed in Xenopus laevis oocytes assessed as inhibition of glutamate-induced current at 3 uM by two electrode voltage clamp method relative to control. In kind it is functional, cell-based. The conditions noted are these: Oocyte. Summed up: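 GluR1 homomers expressed from 5–10 ng cRNA in Xenopus oocytes. Clamped at −40 mV. Currents evoked by 100 μM glutamate with 3 μM compound, expressed as % of control without compound. Mean ± SEM, 4–10 oocytes; paired t-test.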
Chain of Glutamate receptor 1 (Rattus norvegicus) (P19490 whole entry): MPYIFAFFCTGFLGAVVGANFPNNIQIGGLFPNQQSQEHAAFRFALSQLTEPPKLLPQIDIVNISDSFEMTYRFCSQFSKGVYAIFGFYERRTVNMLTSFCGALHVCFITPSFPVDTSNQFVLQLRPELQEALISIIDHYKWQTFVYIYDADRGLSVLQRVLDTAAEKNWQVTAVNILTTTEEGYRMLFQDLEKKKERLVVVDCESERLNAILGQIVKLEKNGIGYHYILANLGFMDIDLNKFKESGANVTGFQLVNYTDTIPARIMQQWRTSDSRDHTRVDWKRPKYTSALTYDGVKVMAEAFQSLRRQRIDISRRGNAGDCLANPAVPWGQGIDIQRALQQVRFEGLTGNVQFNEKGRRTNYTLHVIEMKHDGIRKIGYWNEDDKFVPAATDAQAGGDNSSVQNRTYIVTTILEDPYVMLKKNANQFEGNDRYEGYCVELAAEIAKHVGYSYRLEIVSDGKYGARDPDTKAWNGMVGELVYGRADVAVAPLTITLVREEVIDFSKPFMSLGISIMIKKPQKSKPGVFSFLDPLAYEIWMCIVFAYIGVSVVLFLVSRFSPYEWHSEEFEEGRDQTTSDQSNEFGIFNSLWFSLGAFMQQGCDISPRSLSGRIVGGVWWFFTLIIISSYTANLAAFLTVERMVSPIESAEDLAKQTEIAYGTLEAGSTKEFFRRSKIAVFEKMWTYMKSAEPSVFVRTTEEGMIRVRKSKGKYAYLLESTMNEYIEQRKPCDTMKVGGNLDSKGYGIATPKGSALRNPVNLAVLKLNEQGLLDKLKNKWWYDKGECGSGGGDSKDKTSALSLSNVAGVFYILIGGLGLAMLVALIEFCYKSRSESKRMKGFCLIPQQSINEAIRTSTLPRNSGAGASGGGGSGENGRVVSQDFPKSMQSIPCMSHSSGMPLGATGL

Series [8] deals with Adrenergic receptor alpha-1 (Rattus norvegicus) (UniProt P15823+P23944+P43140). The experiment in a line: Displacement of [3H]prazosin from alpha1 adrenergic receptor in Wistar rat brain membrane at 3 uM. In kind it is cell membranes. In short, it runs like this:
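Wistar rat brain membranes. Percent displacement of 0.25 nM [3H]prazosin by 3 μM compound, run in duplicate.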
On the technique in general: Displacement assays read how much labelled ligand stays bound in the presence of the test substance.

For series [9], the target named is Voltage-gated inwardly rectifying potassium channel KCNH2 (Homo sapiens, UniProt Q12809). The experiment in a line: Displacement of [3H]astemizole from human recombinant ERG expressed in HEK293 cells. In kind it is cell-based.
The target of series [10] is hERG (KCNH2) (Homo sapiens, UniProt Q12809). The experiment in a line: Displacement of [3H]astemizole from human recombinant ERG expressed in HEK293 cells at 10 uM. In kind it is cell-based. The conditions noted are these: HEK293 cells expressing human recombinant ERG, probe [3H]astemizole, read-out: Activity.
Chain of hERG (KCNH2) (Q12809 whole entry): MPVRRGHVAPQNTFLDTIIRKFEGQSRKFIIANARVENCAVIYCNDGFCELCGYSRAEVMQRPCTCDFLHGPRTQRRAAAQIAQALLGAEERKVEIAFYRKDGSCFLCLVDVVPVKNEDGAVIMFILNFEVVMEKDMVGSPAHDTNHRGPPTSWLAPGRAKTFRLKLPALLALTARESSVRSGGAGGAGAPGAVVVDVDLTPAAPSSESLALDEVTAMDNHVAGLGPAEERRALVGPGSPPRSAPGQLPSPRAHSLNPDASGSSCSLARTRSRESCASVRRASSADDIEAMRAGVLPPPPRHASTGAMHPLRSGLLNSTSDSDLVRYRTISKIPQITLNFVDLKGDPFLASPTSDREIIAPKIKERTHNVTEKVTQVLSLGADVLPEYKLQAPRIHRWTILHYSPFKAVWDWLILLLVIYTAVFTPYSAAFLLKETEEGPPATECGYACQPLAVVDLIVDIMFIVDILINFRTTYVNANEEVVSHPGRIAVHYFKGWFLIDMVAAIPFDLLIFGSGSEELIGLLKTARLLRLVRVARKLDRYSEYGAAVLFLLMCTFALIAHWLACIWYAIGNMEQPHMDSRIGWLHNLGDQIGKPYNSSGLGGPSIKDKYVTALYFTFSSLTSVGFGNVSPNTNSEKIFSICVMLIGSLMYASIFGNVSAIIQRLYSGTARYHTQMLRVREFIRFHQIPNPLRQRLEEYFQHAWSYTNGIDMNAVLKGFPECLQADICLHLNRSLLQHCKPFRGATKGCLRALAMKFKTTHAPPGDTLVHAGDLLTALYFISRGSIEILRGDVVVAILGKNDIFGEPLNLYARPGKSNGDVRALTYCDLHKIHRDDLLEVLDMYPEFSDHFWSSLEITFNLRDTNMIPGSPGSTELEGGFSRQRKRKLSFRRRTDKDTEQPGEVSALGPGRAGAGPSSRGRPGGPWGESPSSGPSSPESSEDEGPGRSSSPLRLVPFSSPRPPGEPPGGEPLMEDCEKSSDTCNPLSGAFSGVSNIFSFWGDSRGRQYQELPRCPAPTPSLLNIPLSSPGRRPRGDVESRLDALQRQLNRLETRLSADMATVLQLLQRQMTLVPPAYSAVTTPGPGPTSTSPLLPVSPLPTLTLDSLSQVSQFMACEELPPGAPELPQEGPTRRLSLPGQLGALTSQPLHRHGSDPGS

A value given as a limit tells only on which side of the number the result lay.

Chain of Glutamate NMDA receptor; GRIN1/GRIN2B (Q13224 whole entry, other chains not shown): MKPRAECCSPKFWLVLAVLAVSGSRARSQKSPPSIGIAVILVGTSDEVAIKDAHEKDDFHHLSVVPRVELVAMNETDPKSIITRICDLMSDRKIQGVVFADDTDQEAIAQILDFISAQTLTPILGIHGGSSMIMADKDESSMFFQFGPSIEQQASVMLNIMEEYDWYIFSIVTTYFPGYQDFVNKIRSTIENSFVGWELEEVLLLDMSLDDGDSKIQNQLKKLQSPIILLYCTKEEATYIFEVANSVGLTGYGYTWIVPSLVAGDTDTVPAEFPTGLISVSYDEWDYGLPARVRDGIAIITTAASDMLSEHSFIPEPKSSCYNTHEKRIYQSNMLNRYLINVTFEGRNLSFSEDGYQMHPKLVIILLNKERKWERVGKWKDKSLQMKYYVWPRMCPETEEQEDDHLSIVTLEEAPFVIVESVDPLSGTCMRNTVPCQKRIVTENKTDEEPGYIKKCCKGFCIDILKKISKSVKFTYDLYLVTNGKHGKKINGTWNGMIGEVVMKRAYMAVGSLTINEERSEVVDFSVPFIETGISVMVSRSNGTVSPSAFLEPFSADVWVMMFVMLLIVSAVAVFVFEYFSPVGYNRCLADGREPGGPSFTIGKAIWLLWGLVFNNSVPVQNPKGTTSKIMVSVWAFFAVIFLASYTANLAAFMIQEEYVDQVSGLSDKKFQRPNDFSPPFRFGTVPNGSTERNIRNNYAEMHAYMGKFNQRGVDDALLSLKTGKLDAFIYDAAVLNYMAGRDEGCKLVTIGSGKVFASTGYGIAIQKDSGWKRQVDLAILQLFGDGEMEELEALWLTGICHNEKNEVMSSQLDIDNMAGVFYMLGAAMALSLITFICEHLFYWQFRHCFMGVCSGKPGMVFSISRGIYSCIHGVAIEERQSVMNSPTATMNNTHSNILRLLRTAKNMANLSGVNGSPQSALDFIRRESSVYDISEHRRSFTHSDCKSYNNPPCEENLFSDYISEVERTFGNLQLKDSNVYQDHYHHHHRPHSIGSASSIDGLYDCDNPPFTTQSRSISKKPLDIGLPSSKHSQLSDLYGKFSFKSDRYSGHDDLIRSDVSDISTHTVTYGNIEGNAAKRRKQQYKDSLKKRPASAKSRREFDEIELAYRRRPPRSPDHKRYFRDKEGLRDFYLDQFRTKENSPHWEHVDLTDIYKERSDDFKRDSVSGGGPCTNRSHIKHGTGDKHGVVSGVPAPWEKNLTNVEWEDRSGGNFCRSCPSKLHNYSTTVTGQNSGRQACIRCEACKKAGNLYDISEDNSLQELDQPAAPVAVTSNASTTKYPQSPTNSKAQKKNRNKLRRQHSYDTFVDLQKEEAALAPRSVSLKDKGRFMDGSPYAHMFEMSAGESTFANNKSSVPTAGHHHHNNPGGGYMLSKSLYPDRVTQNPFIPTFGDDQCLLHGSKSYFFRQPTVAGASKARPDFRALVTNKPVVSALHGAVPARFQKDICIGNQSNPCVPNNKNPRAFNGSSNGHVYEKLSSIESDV
Chain of Glutamate receptor ionotropic, kainate 2 (Rattus norvegicus) (P42260 whole entry): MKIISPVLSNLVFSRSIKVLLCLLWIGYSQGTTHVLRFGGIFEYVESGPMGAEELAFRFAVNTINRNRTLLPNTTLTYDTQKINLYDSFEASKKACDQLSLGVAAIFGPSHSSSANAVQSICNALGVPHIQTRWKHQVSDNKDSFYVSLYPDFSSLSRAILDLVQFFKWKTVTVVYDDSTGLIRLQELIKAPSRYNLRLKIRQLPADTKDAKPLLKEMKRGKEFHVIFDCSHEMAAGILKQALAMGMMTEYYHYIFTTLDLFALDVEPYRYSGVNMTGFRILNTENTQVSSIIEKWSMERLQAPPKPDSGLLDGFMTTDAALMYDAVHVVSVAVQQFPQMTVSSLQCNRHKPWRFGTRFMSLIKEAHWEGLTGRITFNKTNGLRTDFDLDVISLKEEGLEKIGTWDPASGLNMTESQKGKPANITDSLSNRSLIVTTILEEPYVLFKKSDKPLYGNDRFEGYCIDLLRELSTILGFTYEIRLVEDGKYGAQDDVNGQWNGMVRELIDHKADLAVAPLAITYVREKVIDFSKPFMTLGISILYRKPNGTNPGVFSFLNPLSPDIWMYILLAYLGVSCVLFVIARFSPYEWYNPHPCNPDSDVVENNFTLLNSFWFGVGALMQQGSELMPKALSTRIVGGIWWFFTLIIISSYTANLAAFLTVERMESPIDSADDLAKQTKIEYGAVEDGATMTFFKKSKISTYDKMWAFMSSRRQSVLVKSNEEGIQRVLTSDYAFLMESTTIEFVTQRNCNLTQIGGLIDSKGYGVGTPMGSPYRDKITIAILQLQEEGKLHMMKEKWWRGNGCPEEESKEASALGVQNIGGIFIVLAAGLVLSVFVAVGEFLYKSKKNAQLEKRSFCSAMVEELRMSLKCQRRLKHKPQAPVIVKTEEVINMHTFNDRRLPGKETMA

A word on the IC50: it is the concentration that gives 50% inhibition. As for `CS(=O)(=O)Nc1ccc(OCC(=O)NCCCNc2ccc(Cl)c(Cl)c2)cc1`, the % response in series [1] was determined as 100%; in [2] it was 97%; in [3], 90%; in [4], 12%; in series [6] it was 106%; in series [7], 103%. The concentration for half-maximal inhibition (IC50) in [5] is 193 nM.
For `CS(=O)(=O)Nc1ccc(CCC(=O)N2CCN(c3ccc(Cl)c(Cl)c3)CC2)cc1`, the % response in series [1] came out at 97%; in [2], 100%; in series [3] it was 101%; in series [4] it was 48%; in [6], 103%; in series [7], 104%. In series [5], the 50% inhibitory concentration (IC50) is 3600 nM.
The term Ki denotes the equilibrium dissociation constant of an inhibitor or competing ligand from its target. Take `CS(=O)(=O)Nc1ccc(CCCNCCNc2ccc(Cl)c(Cl)c2)cc1`: the Activity in series [8] came to 52%. Also, the % response in series [1] came out at 91%; in series [2] it was 104%; in series [3], 99%; in series [4] it was 21%; in series [6], 89%; in [7], 102%. The inhibition constant Ki in series [9] came to 14 nM. In series [10], the inhibition at 10 µM is above 98%. Moreover, in series [5], the IC50 stood at 19 nM.
Turning to `CS(=O)(=O)Nc1ccc(CCC(=O)NNC(=S)Nc2ccc(Cl)c(Cl)c2)cc1`, the % response came out at 92% in [1]; 94% in series [2]; 96% in [3]; 12% in series [4]; 104% in series [6]; 100% in series [7]. Further, the inhibition at 10 µM in series [10] was 13%. Further, the half-maximal inhibitory concentration (IC50) in series [5] worked out at 270 nM.
For `CS(=O)(=O)Nc1ccc(OCC(=O)NCCCc2ccc(Cl)c(Cl)c2)cc1`, the % response came out at 79% in series [1]; 96% in series [2]; 102% in series [3]; 15% in series [4]; 99% in series [6]; 100% in series [7]. For the same compound, the inhibition at 10 µM in [10] was below 1%. Moreover, the half-maximal inhibitory concentration (IC50) in series [5] was 64 nM.
Consider `CS(=O)(=O)Nc1ccc(OCC(=O)NC/C=C/c2ccc(Cl)c(Cl)c2)cc1`, for which the Activity in [8] was 22%. Further, the % response in [1] was determined as 97%; in series [2], 95%; in [3] it was 94%; in series [4], 14%; in series [6], 100%; in series [7], 101%. Further, the inhibition at 10 µM in series [10] was 74%. Also, in series [5], the IC50 was determined as 72 nM.
As to `CS(=O)(=O)Nc1ccc(CCC(=O)NNC(=O)c2ccc(Cl)c(Cl)c2)cc1`, the % response in series [1] is 96%; in [2] it was 97%; in [3], 97%; in [4], 21%; in [6] it was 102%; in series [7], 100%. Further, in series [5], the 50% inhibitory concentration (IC50) was 521 nM.
In [8], `CS(=O)(=O)Nc1ccc(OCCNCCNc2ccc(Cl)c(Cl)c2)cc1` came in with an Activity of 49%. Moreover, the % response in series [1] was determined as 100%; in [2], 100%; in [3], 98%; in [4] it was 17%; in series [6], 91%; in series [7], 101%. In addition, the inhibitory constant (Ki) in series [9] was found to be 300 nM. The inhibition at 10 µM in series [10] is 97%. Moreover, in series [5], the IC50 was 39 nM.
Turning to `CS(=O)(=O)Nc1ccc(CCC(=O)NNCCc2ccc(Cl)c(Cl)c2)cc1`, the % response came out at 95% in series [1]; 97% in series [2]; 98% in series [3]; 44% in series [4]; 106% in series [6]; 100% in series [7]. Besides, in [5], the IC50 came out at 4810 nM.
For `CS(=O)(=O)Nc1ccc(OCCNCC(=O)Nc2ccc(Cl)c(Cl)c2)cc1`, the Activity in series [8] is 21%. The % response turned out to be 95% in series [1]; 94% in [2]; 98% in [3]; 21% in series [4]; 108% in series [6]; 97% in series [7]. For the same compound, the inhibition at 10 µM in [10] is 67%. In addition, the IC50 in series [5] came out at 1110 nM.
As for `CS(=O)(=O)Nc1ccc(CCC(=O)NCCNc2ccc(Cl)c(Cl)c2)cc1`, the Activity in series [8] came to 1%. For the same compound, the % response came out at 84% in [1], 98% in series [3], 14% in series [4] and 99% in series [6]. Further, the IC50 in [5] is 65 nM.
Consider `CS(=O)(=O)Nc1ccc(OCC(=O)NCCSc2ccc(Cl)c(Cl)c2)cc1`, for which the Activity in series [8] was 5%. For the same compound, the % response in [1] is 96%; in series [2], 95%; in series [3], 94%; in series [4], 21%; in [6], 96%; in series [7] it was 101%. Besides, the inhibition at 10 µM in [10] turned out to be 75%. In addition, the half-maximal inhibitory concentration (IC50) in series [5] was found to be 362 nM.
As for `CS(=O)(=O)Nc1ccc(CCCC(=O)NCCc2ccc(Cl)c(Cl)c2)cc1`, the % response came out at 89% in series [1]; 102% in series [2]; 100% in [3]; 62% in [4]; 99% in [6]; 102% in series [7]. The concentration for half-maximal inhibition (IC50) in series [5] was 1860 nM.
For `CS(=O)(=O)Nc1ccc(OCC(=O)NCCOc2ccc(Cl)c(Cl)c2)cc1`, the Activity in series [8] came out at 11%. Moreover, the % response in series [1] was 92%; in series [2] it was 96%; in [3], 100%; in series [4] it was 21%; in [6] it was 97%; in series [7] it was 100%. In addition, the inhibition at 10 µM in series [10] is 42%. Further, the IC50 in [5] worked out at 380 nM.
The compound `CS(=O)(=O)Nc1ccc(CCC(=O)NCCCNc2ccc(Cl)c(Cl)c2)cc1` registered an Activity in series [8] of 19%. Also, the % response in [1] worked out at 96%; in [2], 90%; in series [3], 98%; in series [4] it was 12%; in [6], 96%; in [7], 100%. In addition, the inhibition at 10 µM in [10] came to 83%. Besides, the half-inhibitory concentration (IC50) in series [5] is 750 nM.
As to `CS(=O)(=O)Nc1ccc(CCC(=O)NN2C(=O)c3cc(Cl)c(Cl)cc3C2=O)cc1`, the % response in series [1] turned out to be 93%; in series [2], 102%; in [3] it was 100%; in series [4] it was 90%; in series [6] it was 101%; in series [7] it was 98%. Further, the half-maximal inhibitory concentration (IC50) in series [5] was determined as 41800 nM.
As for `CS(=O)(=O)Nc1ccc(CCCN2CCN(c3ccc(Cl)c(Cl)c3)C2=O)cc1`, the % response in [1] amounted to 91%; in [2], 97%; in [3], 99%; in series [4], 17%; in [6], 96%; in series [7], 100%. Besides, the inhibition at 10 µM in series [10] was 81%. In addition, the half-inhibitory concentration (IC50) in [5] was determined as 637 nM.
